System: U2OS
Assay: Multiplex assay against U2OS
Assay type: toxicity, cell-based
Details: human
Method in brief: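 With compound added, live cells were imaged on a CQ1 microscope at 37°C and 5% CO2; staining with Hoechst33342, BioTracker Green Microtubule Cytoskeleton Dye, MitoTracker Red and Annexin V Alexa Fluor 680 had been done at seeding. The CellPathfinder machine-learning gating scheme split cells into Hoechst high-intensity objects or normal cells, normal cells into healthy, pyknosed or fragmented nuclei, and pyknosed cells into mitotic or apoptotic. The tubulin, mitochondrial-mass and membrane-permeability phenotypes are per cents of healthy-nucleus cells.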

[1] = 12 h, 1 µM, compound concentration 1 uM, replicate 1
[2] = 12 h, 1 µM, compound concentration 1 uM, replicate 2
[3] = 12 h, 10 µM, compound concentration 10 uM, replicate 1
[4] = 12 h, 10 µM, compound concentration 10 uM, replicate 2
[5] = 24 h, 1 µM, compound concentration 1 uM, replicate 1
[6] = 24 h, 1 µM, compound concentration 1 uM, replicate 2
[7] = 24 h, 10 µM, compound concentration 10 uM, replicate 1
[8] = 24 h, 10 µM, compound concentration 10 uM, replicate 2
[9] = 48 h, 1 µM, compound concentration 1 uM, replicate 1
[10] = 48 h, 1 µM, compound concentration 1 uM, replicate 2
[11] = 48 h, 10 µM, compound concentration 10 uM, replicate 1
[12] = 48 h, 10 µM, compound concentration 10 uM, replicate 2

SMILES: CCCCC[C@H](O)/C=C/[C@H]1[C@H](O)CC(=O)[C@@H]1CCCCCCC(=O)O [ALPROSTADIL]
- Population Apoptotic (%) [1]: 100%
- Population Fragmented Nuclei (%) [1]: 31%
- Population Healthy Nuclei (%) [1]: 62%
- Population Hoechst High Intensity Objects (%) [1]: 1%
- Population Membrane Permeable-Phenotype (%) [1]: 4%
- Population Mitochondria Different-Phenotype (%) [1]: 2%
- Population Mitotic Cells (%) [1]: 0%
- Population Normal (%) [1]: 98%
- Population Pyknosed Nuclei (%) [1]: 6%
- Population Tubulin-Different-Phenotype (%) [1]: 2%
- Total Cell Count [1]: 219
- Population Apoptotic (%) [2]: 77%
- Population Fragmented Nuclei (%) [2]: 11%
- Population Healthy Nuclei (%) [2]: 81%
- Population Hoechst High Intensity Objects (%) [2]: 0%
- Population Membrane Permeable-Phenotype (%) [2]: 9%
- Population Mitochondria Different-Phenotype (%) [2]: 5%
- Population Mitotic Cells (%) [2]: 22%
- Population Normal (%) [2]: 100%
- Population Tubulin-Different-Phenotype (%) [2]: 6%
- Total Cell Count [2]: 132
- Population Apoptotic (%) [3]: 71%
- Population Fragmented Nuclei (%) [3]: 23%
- Population Healthy Nuclei (%) [3]: 69%
- Population Hoechst High Intensity Objects (%) [3]: 1%
- Population Membrane Permeable-Phenotype (%) [3]: 1%
- Population Mitochondria Different-Phenotype (%) [3]: 0%
- Population Mitotic Cells (%) [3]: 28%
- Population Normal (%) [3]: 98%
- Population Pyknosed Nuclei (%) [3]: 6%
- Population Tubulin-Different-Phenotype (%) [3]: 0%
- Total Cell Count [3]: 222
- Population Apoptotic (%) [4]: 77%
- Population Fragmented Nuclei (%) [4]: 15%
- Population Healthy Nuclei (%) [4]: 75%
- Population Hoechst High Intensity Objects (%) [4]: 2%
- Population Membrane Permeable-Phenotype (%) [4]: 5%
- Population Mitochondria Different-Phenotype (%) [4]: 3%
- Population Mitotic Cells (%) [4]: 22%
- Population Normal (%) [4]: 97%
- Population Pyknosed Nuclei (%) [4]: 8%
- Population Tubulin-Different-Phenotype (%) [4]: 5%
- Total Cell Count [4]: 104
- Population Apoptotic (%) [5]: 91%
- Population Fragmented Nuclei (%) [5]: 25%
- Population Healthy Nuclei (%) [5]: 65%
- Population Hoechst High Intensity Objects (%) [5]: 1%
- Population Membrane Permeable-Phenotype (%) [5]: 5%
- Population Mitochondria Different-Phenotype (%) [5]: 2%
- Population Mitotic Cells (%) [5]: 8%
- Population Normal (%) [5]: 98%
- Population Pyknosed Nuclei (%) [5]: 9%
- Population Tubulin-Different-Phenotype (%) [5]: 3%
- Total Cell Count [5]: 263
- Population Apoptotic (%) [6]: 87%
- Population Fragmented Nuclei (%) [6]: 14%
- Population Healthy Nuclei (%) [6]: 75%
- Population Hoechst High Intensity Objects (%) [6]: 0%
- Population Membrane Permeable-Phenotype (%) [6]: 8%
- Population Mitochondria Different-Phenotype (%) [6]: 4%
- Population Mitotic Cells (%) [6]: 12%
- Population Normal (%) [6]: 99%
- Total Cell Count [6]: 166
- Population Apoptotic (%) [7]: 94%
- Population Fragmented Nuclei (%) [7]: 19%
- Population Healthy Nuclei (%) [7]: 74%
- Population Hoechst High Intensity Objects (%) [7]: 1%
- Population Membrane Permeable-Phenotype (%) [7]: 5%
- Population Mitochondria Different-Phenotype (%) [7]: 0%
- Population Mitotic Cells (%) [7]: 5%
- Population Normal (%) [7]: 98%
- Population Pyknosed Nuclei (%) [7]: 6%
- Population Tubulin-Different-Phenotype (%) [7]: 3%
- Total Cell Count [7]: 271
- Population Apoptotic (%) [8]: 100%
- Population Fragmented Nuclei (%) [8]: 12%
- Population Healthy Nuclei (%) [8]: 76%
- Population Hoechst High Intensity Objects (%) [8]: 0%
- Population Membrane Permeable-Phenotype (%) [8]: 4%
- Population Mitochondria Different-Phenotype (%) [8]: 2%
- Population Mitotic Cells (%) [8]: 0%
- Population Normal (%) [8]: 99%
- Population Pyknosed Nuclei (%) [8]: 10%
- Population Tubulin-Different-Phenotype (%) [8]: 1%
- Total Cell Count [8]: 131
- Population Apoptotic (%) [9]: 87%
- Population Fragmented Nuclei (%) [9]: 22%
- Population Healthy Nuclei (%) [9]: 68%
- Population Hoechst High Intensity Objects (%) [9]: 2%
- Population Membrane Permeable-Phenotype (%) [9]: 4%
- Population Mitochondria Different-Phenotype (%) [9]: 2%
- Population Mitotic Cells (%) [9]: 12%
- Population Normal (%) [9]: 97%
- Population Pyknosed Nuclei (%) [9]: 9%
- Population Tubulin-Different-Phenotype (%) [9]: 2%
- Total Cell Count [9]: 367
- Population Apoptotic (%) [10]: 95%
- Population Fragmented Nuclei (%) [10]: 18%
- Population Healthy Nuclei (%) [10]: 71%
- Population Hoechst High Intensity Objects (%) [10]: 3%
- Population Membrane Permeable-Phenotype (%) [10]: 6%
- Population Mitochondria Different-Phenotype (%) [10]: 5%
- Population Mitotic Cells (%) [10]: 4%
- Population Normal (%) [10]: 96%
- Population Tubulin-Different-Phenotype (%) [10]: 6%
- Total Cell Count [10]: 236
- Population Apoptotic (%) [11]: 88%
- Population Fragmented Nuclei (%) [11]: 13%
- Population Healthy Nuclei (%) [11]: 76%
- Population Hoechst High Intensity Objects (%) [11]: 0%
- Population Membrane Permeable-Phenotype (%) [11]: 4%
- Population Mitochondria Different-Phenotype (%) [11]: 0%
- Population Mitotic Cells (%) [11]: 11%
- Population Normal (%) [11]: 99%
- Population Pyknosed Nuclei (%) [11]: 10%
- Population Tubulin-Different-Phenotype (%) [11]: 3%
- Total Cell Count [11]: 362
- Population Apoptotic (%) [12]: 100%
- Population Fragmented Nuclei (%) [12]: 11%
- Population Healthy Nuclei (%) [12]: 77%
- Population Hoechst High Intensity Objects (%) [12]: 2%
- Population Membrane Permeable-Phenotype (%) [12]: 6%
- Population Mitochondria Different-Phenotype (%) [12]: 1%
- Population Mitotic Cells (%) [12]: 0%
- Population Normal (%) [12]: 97%
- Population Tubulin-Different-Phenotype (%) [12]: 4%
- Total Cell Count [12]: 165
